# High-throughput results (PubChem)
# DDE Tn6 FP inh = disrupts Tn6 cyclic peptide binding to fibrin D-Dimer-E complex; 370,000 compounds, 0.21% hits; inhibition, % at 8.3 µM; Fibrin DD(E) TRITC-Tn6 fluorescence polarization displacement; P02675;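 active = inhibition above a per-campaign cutoff: mean of compounds within control limits plus 3 SD, cut at about 15% in these data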;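 note: 0% = median of all compound wells on the plate and 100% = blocking peptide control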
# DDE Tn7 FP inh = disrupts Tn7 cyclic peptide binding to fibrin D-Dimer-E complex. P02675. FP displacement of FITC-Tn7 peptide from fibrin DD(E); 0% = median of compound wells per plate. inhibition, % at 8.3 µM. 370,000 compounds, 0.13% hits;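 active = inhibition above the mean of compounds falling within the control limits plus 3 SD of them, cut at about 14% in these data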;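 note: 0% = plate median of compound wells and 100% = 10 µM Aha-Tn7 peptide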
#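 Assay system: human fibrin DD(E). Input: DD(E) 2 µM final. Medium: Tris buffer with calcium and detergent, pH 7.8. Compound dosing: single point at 8.3 µM. Timing: 10 min plus 3 h, room temperature. Technique: fluorescence polarization of the labelled Tn7 tracer. Read-out: percent inhibition. Replicates: singlicate testing.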
# C-LANA FP = KSHV C-LANA DNA binding inhibition; MBP-C-LANA/FAM-LBS DNA binding, fluorescence polarization; inhibition, % at 9 µM; 340,000 compounds, 0.078% hits; AID 504423;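 active = highest replicate inhibition at or above 60% at 9 µM, even if other replicates fall short; inactive = all replicates below 60% inhibition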;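 note: 0% = neutral control wells and 100% = 4 µM acridine orange control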
# Keap1 Nrf2 FP = inhibitors of human Keap1-Nrf2 protein-protein interaction | Keap1 Kelch-Nrf2 peptide fluorescence polarization, 1536-well | inhibition, % at 9.4 µM | 340,000 compounds, 0.15% hits; in the data active = inhibition above about 12%;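 note: human Keap1 Kelch domain with fluorescein labeled Nrf2 9mer peptide probe; 0% = neutral control wells and 100% = peptide positive control; higher means more block of Keap1 binding to Nrf2 peptide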
# Rtt109 HAT inh = blocks Candida albicans Rtt109/Vps75 acetyltransferase activity | Q5AAJ8 | purified Rtt109/Vps75, ThioGlo CoA-SH fluorescence, 4 h | inhibition, % at 34.9 µM | 330,000 compounds, 0.16% hits | AID 540336;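 active = inhibition of at least 50% in every replicate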
# Target sequence (Q5AAJ8 whole entry, looked up): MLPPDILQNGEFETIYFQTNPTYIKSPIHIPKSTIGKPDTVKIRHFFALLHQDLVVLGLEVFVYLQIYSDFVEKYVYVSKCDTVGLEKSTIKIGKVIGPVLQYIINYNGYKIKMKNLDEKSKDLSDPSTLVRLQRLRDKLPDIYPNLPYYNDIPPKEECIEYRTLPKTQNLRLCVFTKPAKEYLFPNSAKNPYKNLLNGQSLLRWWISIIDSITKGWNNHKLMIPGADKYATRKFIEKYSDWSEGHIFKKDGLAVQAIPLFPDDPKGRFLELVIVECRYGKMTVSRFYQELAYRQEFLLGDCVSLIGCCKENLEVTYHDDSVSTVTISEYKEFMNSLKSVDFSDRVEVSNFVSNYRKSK
# Tn6 DDE ctr = counter-screen hit for Tn6 peptide-fibrin DD(E) binding disruption. shares compounds with DDE Tn6 FP inh. TRITC-Tn6 fluorescence polarization displacement; 0% = median of compound wells, not DMSO. inhibition, % at 8.3 µM. 680 compounds, 2% hits;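 active = inhibition above the mean of test compounds lying between the control limits plus 3 SD of those, cut at about 14% in these data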;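 note: 0% = median of compound wells and 100% = wells with Aha-Tn7 blocking peptide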
# Tn6 DDE conf = confirmation of inhibitors of Tn6 binding to human fibrin DD(E). shares compounds with DDE Tn6 FP inh. FP displacement of TRITC-Tn6 peptide from DD(E); 0% = per-plate median of test wells. inhibition, % at 8.3 µM. 680 compounds, 10% hits. AID 720631;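 active = inhibition above the mean of compounds lying within the control limits plus 3 SD, cut at about 16% in these data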;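 note: 100% = high control wells holding a competing inhibitor peptide at 10 µM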
# Starred values were filed as active, the others as inactive; . = no result shown; + = active, no number. This is a sample that favours compounds with a hit; in the whole collection about 0.6% have one here.
SMILES,DDE Tn6 FP inh,DDE Tn7 FP inh,C-LANA FP,Keap1 Nrf2 FP,Rtt109 HAT inh,Tn6 DDE ctr,Tn6 DDE conf
C/C(=C\C(=O)c1ccccc1)Nc1ccc(O)cc1,17*,-6,0,-1,7,-6,-7
O=C1CCC[C@H]2CC3(CC[C@]24CCCN14)OCCO3,5,4,.,.,.,.,.
NC(N)=N/N=C/c1ccccc1OC(F)F,17*,1,-1,-2,9,-1,-1
CCc1ccc(-c2cc(C)no2)cc1S(=O)(=O)Nc1ccccn1,0,5,-1,2,2,.,.
CCCCC[C@@H](O)c1cc2ccccc2c(=O)o1,16*,4,2,0,-5,0,-3
CC1(C(=O)NS(=O)(=O)c2cccc(Cl)c2)CCN1C(=O)Cc1cc(F)ccc1F (stereo unspecified),16*,-2,.,.,.,-2,-4
CCOc1ccc(NC(=O)C(C)Sc2nnc(C)n2C)cc1 (stereo unspecified),1,1,0,-5,-5,.,.
Cc1cc2cc(CNC(=O)c3ccc(S(=O)(=O)N4CCCCC4)cc3)ccc2[nH]1,18*,-10,3,0,-4,5,-5
Cc1ccc(NC(=O)C(OC(=O)c2ccccc2Cl)c2ccccc2)cc1Cl (stereo unspecified),-1,-8,1,2,6,.,.
CCCCn1c(N)c(N(Cc2ccccc2OC)C(=O)c2cc(CC)c(C)s2)c(=O)[nH]c1=O,4,0,0,0,18,.,.
Cc1ccc(S(=O)(=O)N2c3ccccc3C[C@H]2CC=C(c2ccccc2)c2ccccc2)cc1,-1,-6,.,.,.,.,.
COc1ccc(C[N+]2=C(N)NC3=C(C)Cn4c(=O)n(-c5ccccc5)c(=O)n4C3C2)c(OC)c1 (stereo unspecified),-1,-1,.,.,.,.,.
Nn1c(SCC(=O)Nc2ccc(S(=O)(=O)Nc3nccs3)cc2)nnc1-c1ccco1,-4,-1,.,.,.,.,.
Cc1ccc(NC(=S)N(CCCN2CCCC2)Cc2cccn2Cc2ccc(Cl)cc2)cc1Cl,1,6,-16,-10,4,.,.
O=C(Nc1ccc(F)cc1)C1COc2ccccc2O1 (stereo unspecified),-2,4,1,5,1,.,.
O=C(c1coc(=O)c(Br)c1)N1CCOCC1,18*,3,6,2,-5,-2,-4
COc1ccc(-c2coc3c(C(=O)NC4CCCCC4)cccc23)c(C)c1,1,10,.,.,.,.,.
CCCCCCn1c2c(c(=N)c3c1CCC3)CCC2,7,-1,-1,-1,1,.,.
O=C1C2CCCCN2C(=O)N1CCCN1CCN(c2ccc(F)cc2)CC1 (stereo unspecified),.,.,2,2,0,.,.
COc1ccc(-c2noc(C3CCCN(C(=O)Nc4ccc(C)c(F)c4)C3)n2)cc1 (stereo unspecified),2,-8,.,.,.,.,.
Cc1ccc(-c2cc(C(=O)NN=Cc3cccc(OCc4ccccc4)c3)[nH]n2)cc1C,20*,-6,.,.,.,8,16*
O=c1cc(N2CCN(c3cccc(C(F)(F)F)c3)CC2)[nH]c(=O)n1-c1ccccc1,-5,0,.,.,.,.,.
Nc1cc(C(=O)O)ccc1Nc1ccccc1,18*,-3,0,-1,9,6,-5
Cc1ccc(-c2cc(C(=O)NN=Cc3cccc(Oc4ccccc4)c3)[nH]n2)cc1C,19*,1,.,.,.,4,0
CC[n+]1ccccc1/C=C/c1ccc(N(C)C)cc1,-9,-25,-10,-30,19,.,.
SMILES,DDE Tn6 FP inh,DDE Tn7 FP inh,C-LANA FP,Keap1 Nrf2 FP,Rtt109 HAT inh,Tn6 DDE ctr,Tn6 DDE conf
Cc1cc2cc(CNC(=O)c3cccc([N+](=O)[O-])c3)ccc2[nH]1,-2,1,0,-6,1,.,.
O=c1c2c(n3nnnc3n1Cc1ccc(Cl)cc1)-c1ccccc1CC21CCCC1,3,10,.,.,.,.,.
COc1ccc([C@@H]2C[C@@H](c3ccccc3)Oc3cc(C)cc(C)c32)cc1,3,2,1,6,-8,.,.
Cc1ccc(C(=O)N2[C@@H]3CN(C)C(=O)[C@@]2(Cc2ccccc2)[C@H]2C(=O)N(C)C(=O)[C@@H]32)cc1,16*,8,0,-7,-3,-3,-3
COC(=O)[C@]12C[C@H](CC(=O)N3CCN(C(=O)C4CC4)CC3)C(=O)N(Cc3ccco3)C1=C[C@H](COCc1ccccc1)O[C@@H]2C,6,1,.,.,.,.,.
C[C@@H]1CN(Cc2nc(-c3ccc(Cl)cc3)no2)C[C@H](C)O1,17*,-3,-1,4,-1,-1,-4
CCCC(=O)N1CCC[C@]2(CC[C@@H](CCC(=O)OCC)O2)C1,-1,-5,.,.,.,.,.
Cc1cc(-c2nnn(CCCOC(C)(C)C)c2C)ccc1-c1cn(CCCOC(C)(C)C)nn1,17*,-4,.,.,.,5,6
O=C1c2cccc3c(O)ccc(c23)C(=O)N1Cc1ccccc1,24*,-1,92*,7,2,19*,19*
CCOc1ccccc1N(CC(=O)N1CCCC1)S(C)(=O)=O,16*,11,0,-4,-12,1,1
Cc1cc2c(N)cccc2nn1,+,5,.,1,13,0,18*
CC(=O)N1CCN=C1SCc1ccc(Br)cc1,20*,8,0,-2,6,3,2
COc1cc(CC(=O)OCC(=O)NC2CCCCC2C)cc(OC)c1OC (stereo unspecified),26*,8,-2,3,12,-8,-9
COC(=O)c1ccc(Cn2c(C)c(C(=O)NCc3cccc(C(F)(F)F)c3)sc2=O)o1,17*,5,.,.,.,5,-3
CC(C)(C)C(=O)CSc1nnc(SCc2cccc3ccccc23)s1,-2,-4,.,.,.,.,.
Cc1ccc(-c2[nH]nc(N)c2N=Nc2cccc(Cl)c2C)cc1,17*,6,2,3,2,5,0
Cc1cc(C)cc(NC(=O)N2CCNC(=O)C2CC(=O)Nc2cc(Cl)ccc2Cl)c1 (stereo unspecified),16*,6,-2,-1,-4,8,-1
O=C(NC1CCCC1)C1CSCCS(=O)(=O)N1Cc1ccc(F)cc1 (stereo unspecified),2,-2,.,.,.,.,.
O=C(NCCc1ccccc1F)c1[nH]c(C(F)(F)F)nc1-c1ccccc1,-2,-2,.,.,.,.,.
CC1(C(=O)NS(=O)(=O)c2cccs2)CCN1C(=O)CCc1ccc(Cl)cc1Cl (stereo unspecified),17*,3,.,.,.,5,4
Cc1cc(C(F)(F)F)n2nc(-c3cnn(C)c3C(F)(F)F)c(Cl)c2n1,16*,0,1,-1,-3,9,5
O=C(C1CCN(c2ncnc3c2sc2cccc(F)c23)CC1)N1CCCCC1,6,-4,.,.,.,.,.
